This is an account of results in ChEMBL document CHEMBL3994599, “Pallidopenillines: Polyketides from the Alga-Derived Fungus Penicillium thomii Maire KMM 4675” (J Nat Prod, 2016).

The source made the active and inactive calls. The rule behind the calls is not given here.

For one assay, the system named is RAW264.7. Kind of assay: Inhibition of ROS generation in mouse RAW264.7 cells at 10 uM after 24 hrs by H2DCF-DA staining based fluorescence assay relative to control. It counts as functional. Conditions: RAW264.7, 24 h. Put shortly:
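RAW 264.7 murine macrophages were stimulated with lipopolysaccharide (LPS), and compounds were tested at 10 μM. ROS levels were expressed as percent change relative to control cells treated with LPS alone. Significance was reported as p values.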

Assay [1] relates to CWR22R. Kind of assay: Cytotoxicity against human 22Rv1 cells assessed as reduction in cell viability up to 72 hrs by MTT assay. It counts as functional, cell-based. Conditions: 22Rv1, 72 h.
Assay [2] relates to CWR22R. Kind of assay: Cytotoxicity against human 22Rv1 cells assessed as inhibition of colony formation at 1 uM relative to control. Type of assay: functional. Put shortly:
(§1)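 Soft agar method: 22Rv1 human prostate cancer cells were grown in soft agar with compound. Colony formation and growth were compared with untreated control.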

A further assay deals with HCT-116. Kind of assay: Cytotoxicity against human HCT116 cells assessed as reduction in cell viability up to 100 uM after 24 to 72 hrs by MTT assay. It counts as functional, cell-based. In general terms: Tetrazolium dyes change colour on reduction, which living cells bring about.
The next assay has as its system MEL28. As to the kind of experiment: Cytotoxicity against human MEL28 cells assessed as reduction in cell viability up to 100 uM after 24 to 72 hrs by MTT assay. Type of assay: functional, cell-based.
Assay [3] deals with CWR22R. As to the kind of experiment: Cytotoxicity against human 22Rv1 cells assessed as inhibition of colony formation at 2 uM relative to control. It counts as functional. Put shortly:
as §1

Turning to `CC(=O)OCCC(=O)[C@H]1C(C)=C[C@@H](O)[C@H]2[C@H](O)[C@@H](C)CC[C@H]12`, in the assay on RAW264.7, the inhibition at 10 µM came out at 36%. Besides, the IC50 in the assay with CWR22R [1] amounted to 9.8 µM. Further, in the assay with CWR22R [2], the inhibition at 1 µM amounted to 40%.

`C[C@H]1CC[C@H]2[C@@H](C=C[C@@](C)(O)[C@@H]2C(=O)CCO)[C@@H]1O`: the outcome in the assay on HCT-116 and with MEL28 was inactive.

With `CC(=O)OCCC(=O)[C@@H]1[C@H]2CC[C@H](COC(C)=O)C[C@@H]2C=C[C@@]1(C)O`, the outcome with HCT-116 and in the assay with MEL28 was inactive.

Compound `CC(=O)OCCC(=O)[C@@H]1[C@H]2CC[C@H](C)[C@@H](O)[C@@H]2[C@H](Cl)[C@@H](O)[C@@]1(C)O` displayed an inhibition at 10 µM in the assay on RAW264.7 of 37%.

Turning to `CC(=O)OC[C@H]1CC[C@@H]2[C@@H](C(=O)CCO)[C@](C)(O)C=C[C@H]2C1`, the result with HCT-116 and in the assay on MEL28 was inactive.

In the case of `CC(=O)OCCC(=O)[C@@H]1[C@H]2CC[C@H](C)[C@@H](O)[C@@H]2C=C[C@@]1(C)O`, the outcome in the assay with HCT-116 and in the assay with MEL28 was inactive. The inhibition at 2 µM in the assay with CWR22R [3] turned out to be 40%.

Take `CC(=O)OCCC(=O)[C@@H]1[C@H]2CC[C@H](CO)C[C@@H]2C=C[C@@]1(C)O`: the inhibition at 10 µM with RAW264.7 amounted to 27%. Further, the outcome with HCT-116 and with MEL28 was inactive.

As usually defined, the inhibition is the percentage by which the read-out fell short of the control. As a reminder, the IC50 is the concentration that gives 50% inhibition.
